Source: PMC10073089 (European Journal of Medicinal Chemistry, 2023)

Assays:
[1] = Pharmacokinetic study in ICR; format: in vivo, mice; details: for improvement in plasma exposure (AUClast) compared to niclosamide: ICR (CD-1) mice, oral 30 mg/kg; for conversion of prodrug to parent compound 21: mice plasma after single-dose administration
How it was run: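 Mice (N = 3 per group) fasted 12 h before dosing. Test compound given in DMSO/0.5% HMPC (5/95, v/v), 30 mg/kg orally or 2.5 mg/kg intravenously. Femoral-vein blood taken at 0.25, 0.5, 1, 2, 4, 8 and 24 h. […] analysed by LC-MS/MS for prodrug and parent. Mole correction applied for prodrug dosing; AUClast derived.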

[2] = Metabolic stability in human liver microsomes; format: in vitro ADME; details: pH 7.4
How it was run: (§1)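 Microsomes at 0.33 mg/mL final in 0.1 M Tris pH 7.4 with 5 mM MgCl2, 0.01% DMSO and 0.005% BSA. Test compound at 1 μM final. Preincubated 10 min at 37 °C, then started with NADPH (1 mM final). Aliquots taken at 0, 7, 17, 30 and 60 min and quenched with cold methanol. After centrifugation, parent compound quantified by LC-MS/MS; half-life reported in min.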

[3] = Sub-acute toxicity study; format: in vivo, ICR mice
How it was run: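 Male mice of 18–20 g in four groups of ten: one control group and three oral groups at 50, 100 and 200 mg/kg, dosed once daily for ten days. Body weight, food intake and behaviour checked daily. Animals fasted before dissection. Heart, liver, spleen, lung, kidney and administration site collected for organ weight and histology.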

[4] = test system: BECN1; test: Western blot assay, BECN1; format: cell-based; details: Vero-E6 cells
[5] = test system: SKP2; test: Western blot assay, SKP2 level in Vero-E6 cells; format: cell-based; details: 16 h
[6] = Metabolic stability in mouse liver microsomes; format: in vitro ADME; details: pH 7.4
How it was run: as §1

SMILES | improvement in plasma exposure (AUClast) compared to niclosamide [1] | half-life at 1 µM [2] | levels of BECN1 ([4]; 10 μM, vs control group) | level of SKP2 [5] | half-life at 1 µM [6] | conversion of prodrug to parent compound 21 [1] | other results
O=C(Nc1ccc(C(F)(F)F)cc1)c1cc(Cl)c(F)cc1O [Compound 19, 5-Chloro-4-fluoro-2-hydroxy-N-(4-(trifluoromethyl)phenyl)benzamide] | 3.19 fold | – | – | – | – | – | –
O=C(Nc1ccc(OC(F)(F)F)cc1)c1cc(Cl)c(F)cc1O [Compound 21, 5-Chloro-4-fluoro-2-hydroxy-N-(4-(trifluoromethoxy)phenyl)benzamide] | 10.84 fold | 120 min | higher than the control group | reduced | 22.6 min | – | tolerability ([3]; ICR mice, oral dosage up to 200 mg/kg, ten days): well tolerated; changes in body weight, organ weight, or tissue histology ([3]; male ICR mice, 50, 100, 200 mg/kg once a day for ten days): No significant changes; mortality ([3]; male ICR mice, 50, 100, 200 mg/kg once a day, 10 days observation): No mortality; levels of BECN1 ([4]; 3 μM and 1 μM): slightly increased
CC(C)C(=O)Oc1cc(F)c(Cl)cc1C(=O)Nc1ccc(OC(F)(F)F)cc1 [Compound 24, 4-Chloro-5-fluoro-2-((4-(trifluoromethoxy)phenyl)carbamoyl)phenyl isobutyrate] | – | – | – | – | – | rapidly hydrolyze to compound 21 | –
CC(=O)Oc1cc(F)c(Cl)cc1C(=O)Nc1ccc(OC(F)(F)F)cc1 [Compound 25, 4-Chloro-5-fluoro-2-((4-(trifluoromethoxy)phenyl)carbamoyl)phenyl acetate] | – | – | – | – | – | rapidly hydrolyze to compound 21 | –
C[C@H](N)C(=O)Oc1cc(F)c(Cl)cc1C(=O)Nc1ccc(OC(F)(F)F)cc1.Cl [Compound 26, 4-Chloro-5-fluoro-2-((4-(trifluoromethoxy)phenyl)carbamoyl)phenyll-alaninate monohydrochloride] | – | – | – | – | – | barely transforms to parent compound 21 | –
O=C(Nc1ccc([N+](=O)[O-])cc1Cl)c1cc(Cl)ccc1O [NIC, niclosamide, reference compound] | – | 13.3 min | higher than the control group | reduced | 5.86 min | – | –
